PMC3216638 (Regulatory peptides, 2009)

Tests used:
Type in all cases: cell-based, Homo sapiens
[1] = system: hMC4R/TM5 hMC2R; experiment: cAMP accumulation; settings: read-out: THIQ (EC50 (nM)); HEK293 cells, 1 h, 37°C, 1 mM IBMX; agonist
How it was run: (§1)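 HEK293 cells stably expressing FLAG-tagged hMC4R chimeras, with one TM swapped for the homologous hMC2R segment, were selected with G418. Cells were incubated in EBSS with test compound (10−10–10−6 M) and 10−3 M IBMX for 1 h at 37°C. The reaction was stopped with ice-cold ethanol and the supernatant dried under nitrogen at 55°C. Duplicate wells, three separate experiments; sigmoid variable-slope fit.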

[2] = system: hMC4R/TM2 hMC2R; experiment: […]-NDP-MSH displacement on transfected cells; settings: read-out: THIQ Ki; whole HEK293 cells, MEM with 0.2% BSA, 1 h
[3] = system: hMC4R/TM4 hMC2R; experiment: […]-NDP-MSH displacement on transfected cells; settings: read-out: THIQ Ki; whole HEK293 cells, MEM with 0.2% BSA, 1 h
[4] = system: hMC4R/TM4 hMC2R; experiment: cAMP accumulation; settings: read-out: THIQ (EC50 (nM)); HEK293 cells, 1 h, 37°C, 1 mM IBMX; agonist
How it was run: as §1

[5] = system: hMC4R/TM6 hMC2R; experiment: cAMP accumulation; settings: read-out: THIQ (EC50 (nM)); HEK293 cells, 1 h, 37°C, 1 mM IBMX; agonist
How it was run: as §1

[6] = system: hMC4R/TM2 hMC2R; experiment: cAMP accumulation; settings: read-out: THIQ (EC50 (nM)); HEK293 cells, 1 h, 37°C, 1 mM IBMX; agonist
How it was run: as §1

[7] = system: hMC4R/TM6 hMC2R; experiment: […]-NDP-MSH displacement on transfected cells; settings: read-out: THIQ Ki; whole HEK293 cells, MEM with 0.2% BSA, 1 h
[8] = system: hMC4R/TM5 hMC2R; experiment: […]-NDP-MSH displacement on transfected cells; settings: read-out: THIQ Ki; whole HEK293 cells, MEM with 0.2% BSA, 1 h
[9] = system: hMC4R/TM3 hMC2R; experiment: […]-NDP-MSH displacement on transfected cells; settings: read-out: THIQ Ki; whole HEK293 cells, MEM with 0.2% BSA, 1 h
[10] = system: hMC4R/TM3 hMC2R; experiment: cAMP accumulation; settings: read-out: THIQ (EC50 (nM)); HEK293 cells, 1 h, 37°C, 1 mM IBMX; agonist
How it was run: as §1

## O=C(N[C@H](Cc1ccc(Cl)cc1)C(=O)N1CCC(Cn2cncn2)(C2CCCCC2)CC1)[C@H]1Cc2ccccc2CN1 [THIQ, N-(3R)-1 4-tetrahydroisoquinolinium-3-ylcarbonyl-(1R)-1-(4-chlorobenzyl)-2-4-cyclohexyl-4-(1H-1,2,4-triazol-1-ylmethyl)piperidin-1-yl-2-oxoethylamine]
[1]
  EC50: 3.9 ± 0.4 nM
[2]
  Ki: 6.2 ± 0.2 nM
[3]
  Ki: 7.2 ± 2.3 nM
[4]
  EC50: 3.5 ± 0.3 nM
[5]
  EC50: 2.8 ± 0.6 nM
[6]
  EC50: 3.1 ± 0.3 nM
[7]
  Ki: 5.3 ± 0.2 nM
[8]
  Ki: 6.7 ± 3.4 nM
[9]
  Ki: 76.2 ± 17.3 nM
[10]
  EC50: 91 ± 6.2 nM
